# Laboratory results from ChEMBL document CHEMBL5096242, “Structure-Activity Studies of 1H-Imidazo[4,5-c]quinolin-4-amine Derivatives as A3 Adenosine Receptor Positive Allosteric Modulators” (J Med Chem, 2022).
# pIC50, pKi: −log10 of the molar value.
# Tests used:
# [1] = molecular target: Cytochrome P450 1A2 (Homo sapiens) (UniProt P05177)
# [2] = Inhibition of CYP2C9 in rat liver Microsome using phenacetin as substrate in presence of NADPH by LC-MS/MS analysis
# [3] = molecular target: Cytochrome P450 1A2 (Homo sapiens) (UniProt P05177); remark: listed apart in the source
# Cytochrome P450 1A2 = molecular target: T1, Cytochrome P450 1A2 (Homo sapiens, UniProt P05177); assay: Inhibition of CYP1A2 in human liver Microsome using phenacetin as substrate in presence of NADPH by LC-MS/MS analysis
# T1 sequence (P05177 whole entry): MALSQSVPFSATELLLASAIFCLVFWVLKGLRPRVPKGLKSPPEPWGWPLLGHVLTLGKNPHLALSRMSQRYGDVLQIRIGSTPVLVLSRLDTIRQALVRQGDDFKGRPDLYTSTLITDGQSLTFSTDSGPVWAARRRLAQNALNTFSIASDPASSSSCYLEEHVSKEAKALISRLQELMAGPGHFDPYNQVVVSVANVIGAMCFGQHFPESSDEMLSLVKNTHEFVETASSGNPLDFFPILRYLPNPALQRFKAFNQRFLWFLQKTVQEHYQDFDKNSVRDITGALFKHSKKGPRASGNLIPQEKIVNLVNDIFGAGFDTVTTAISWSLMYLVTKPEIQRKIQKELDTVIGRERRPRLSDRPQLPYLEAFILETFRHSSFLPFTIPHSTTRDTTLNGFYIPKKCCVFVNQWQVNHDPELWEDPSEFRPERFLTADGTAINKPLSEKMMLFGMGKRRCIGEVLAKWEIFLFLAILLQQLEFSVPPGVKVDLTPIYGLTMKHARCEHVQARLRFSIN
# Cytochrome P450 2D6 = Cytochrome P450 2D6 (Homo sapiens, UniProt P10635); assay: Inhibition of CYP2D6 in human liver Microsome using dextromethorphan as substrate in presence of NADPH by LC-MS/MS analysis
# [4] = Inhibition of CYP2C9 in mouse liver Microsome using phenacetin as substrate in presence of NADPH by LC-MS/MS analysis
# D(3) dopamine receptor = D(3) dopamine receptor (Homo sapiens, UniProt P35462); assay: Displacement of [3H]-N-methylspiperone from human D3 receptor expressed in human HEK293T cell membrane incubated for 90 mins by radioligand binding assay
# [5] = molecular target: T2, Adenosine receptor A3 (Homo sapiens) (UniProt P0DMS8); assay: Positive allosteric modulator activity in wild type human A3AR opioid receptor stably expressed in human HEK293 cell membrane assessed as increase in CI-IB-MECA induced [35S]GTPGAgammaS binding to receptor at 10 uM preincubated for 1 hrs with CI-IB-MECA further incubated with [35S]GTPGAgammaS for …; format: cell membranes; conditions: filed as positive allosteric modulator, time 3.0 hrs
# T2 sequence (whole entry): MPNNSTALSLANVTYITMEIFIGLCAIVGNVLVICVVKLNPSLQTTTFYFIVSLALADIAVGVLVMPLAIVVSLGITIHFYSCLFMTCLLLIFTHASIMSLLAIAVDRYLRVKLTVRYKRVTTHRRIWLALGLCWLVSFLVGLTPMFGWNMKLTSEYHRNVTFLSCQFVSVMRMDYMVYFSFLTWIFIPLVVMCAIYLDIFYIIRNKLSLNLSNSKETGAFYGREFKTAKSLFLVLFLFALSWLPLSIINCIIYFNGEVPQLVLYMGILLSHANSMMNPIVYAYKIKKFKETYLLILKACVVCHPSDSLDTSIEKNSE
# [6] = molecular target: Sigma non-opioid intracellular receptor 1 (Homo sapiens, UniProt Q99720); assay: Displacement of [3H]-LSD from human sigma1 receptor expressed in human HEK293T cell membrane incubated for 90 mins by radioligand binding assay
# [7] = mouse, microsomes, 2 h, 3 µM
# [8] = Stability in human plasma assessed as compound remaining and measured after 120 mins by LC-MS/MS analysis; conditions: 2 h
# [9] = Stability of the compound in simulated gastric fluid at pH 1 to 2 assessed as compound remaining at 120 mins by LC-MS/MS analysis; conditions: simulated gi fluid, pH 1, 2 h
# [10] = Protein binding in rat plasma assessed as bound fraction at 10 uM and measured for 5 hrs by LC-MS/MS based dialysis analysis
# [11] = Stability in mouse plasma assessed as compound remaining and measured after 120 mins by LC-MS/MS analysis; conditions: 2 h
# [12] = Microsomal stability in rat liver microsomes assessed as parent compound remaining at 3 uM incubated for 120 mins by LC-MS/MS analysis; conditions: 2 h
# [13] = Clearance in Wistar rat plasma at 10 mg/kg, po and measured upto 24 hrs; format: ADME, organism-based
# How it was run: (§1)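 Fasted male Wistar rats (RccHan:WIST), 6–10 weeks old at acclimation, three per group. Dosing was 0.5 mg/kg i.v. in DMSO:20% HPBCD (10:90), or 1, 3 and 10 mg/kg by oral gavage in DMSO:Kolliphor EL:PBS (15:15:70). Jugular blood was taken at 0.083–24 h (stated for i.v.) into heparin, and plasma was frozen at −70 °C. Parameters came from non-compartmental analysis.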
# [14] = Half life in Wistar rat at 10 mg/kg, po and measured upto 24 hrs; conditions: in vivo
# [15] = molecular target: Sigma intracellular receptor 2 (Homo sapiens, UniProt Q5BJF2); assay: Displacement of [3H]-DTG from human sigma2 receptor expressed in human HEK293T cell membrane incubated for 90 mins by radioligand binding assay
# [16] = Microsomal stability in human liver microsomes assessed as parent compound remaining at 3 uM incubated for 120 mins by LC-MS/MS analysis; conditions: 2 h
# in vivo [17] = conditions: Wistar, rat, po, 10 mg/kg
# [18] = Half life in Wistar rat at 3 mg/kg, po and measured upto 24 hrs; conditions: in vivo
# [19] = Stability of the compound in simulated intestinal fluid at pH 6 to 8 assessed as compound remaining at 120 mins by LC-MS/MS analysis; conditions: simulated gi fluid, pH 6, 2 h
# [20] = Half life in Wistar rat at 0.5 mg/kg, iv and measured upto 24 hrs; format: ADME, organism-based; conditions: in vivo
# How it was run: as §1
# [21] = Clearance in Wistar rat plasma at 1 mg/kg, po and measured upto 24 hrs; format: ADME, organism-based
# How it was run: as §1
# [22] = Stability in rat plasma assessed as compound remaining and measured after 120 mins by LC-MS/MS analysis; conditions: 2 h
# [23] = human, microsomes, 2 h, 3 µM
# [24] = MRT in Wistar rat at 1 mg/kg, po and measured upto 24 hrs; format: ADME, organism-based; conditions: plasma, 3 mg/kg, in the assay text read “3 mg/kg” for “1 mg/kg”
# How it was run: as §1
# [25] = Stability in rat plasma assessed as half life and measured after 120 mins by LC-MS/MS analysis; conditions: 2 h
# [26] = Stability in mouse plasma assessed as half life and measured after 120 mins by LC-MS/MS analysis; conditions: 2 h
# [27] = Clearance in Wistar rat assessed as parent compound remaining at 3 mg/kg, po and measured upto 24 hrs; format: ADME, organism-based; conditions: in vivo
# How it was run: as §1
# [28] = simulated gi fluid, pH 6, 2 h
# [29] = molecular target: Voltage-gated inwardly rectifying potassium channel KCNH2 (Homo sapiens, UniProt Q12809); assay: Inhibition of human ERG stably transfected in HEK293 cells incubated for 2 hrs by TAMRA fluorescence polarization assay
# [30] = Aqueous solubility of compound at pH 7.4 by PDA spectrophotometric analysis; conditions: buffer
# [31] = Tmax in Wistar rat plasma at 1 to 10 mg/kg, po and measured after 2 hrs; format: ADME, organism-based; conditions: dose 1-10 mg/kg
# How it was run: as §1
# [32] = simulated gi fluid, pH 1, 2 h
# [33] = Clearance in Wistar rat plasma at 3 mg/kg, po and measured upto 24 hrs; format: ADME, organism-based
# How it was run: as §1
# in vivo [34] = conditions: Wistar, rat, po, 3 mg/kg
# [35] = Stability in human plasma assessed as half life and measured after 120 mins by LC-MS/MS analysis; conditions: 2 h
# [36] = Permeability across basolateral to apical side in human Caco-2 cells assessed as compound recovery at 10 uM measured upto 120 mins by LC-MS/MS analysis; format: ADME, cell-based; conditions: caco-2, 2 h
# [37] = Microsomal stability in mouse liver microsomes assessed as parent compound remaining at 3 uM incubated for 120 mins by LC-MS/MS analysis; conditions: 2 h
# [38] = Cmax in Wistar rat plasma at 10 mg/kg, po and measured after 2 hrs; format: ADME, organism-based; set-up: time 2 hrs, dose 10 mg/kg, route po; conditions: in vivo
# How it was run: as §1
# [39] = rat, microsomes, 2 h, 3 µM
# [40] = Permeability across apical to basolateral side in human Caco-2 cells assessed as compound recovery at 10 uM measured upto 120 mins by LC-MS/MS analysis; format: ADME, cell-based; conditions: caco-2, 2 h
# [41] = molecular target: 5-hydroxytryptamine receptor 2B (Homo sapiens, UniProt P41595); assay: Displacement of [3H]-LSD from human 5HT2B expressed in human HEK293 cell membrane incubated for 90 mins by radioligand binding assay; format: cell membranes
# How it was run: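 Off-target panel run by the NIMH PDSP. Each derivative was first screened at 10 μM in radioligand binding.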
# Mu-type opioid receptor = Mu-type opioid receptor (Homo sapiens, UniProt P35372); assay: Displacement of [3H]-DAMGO from human MOR receptor expressed in human HEK293 cell membrane incubated for 90 mins by radioligand binding assay
# [42] = molecular target: Sodium-dependent dopamine transporter (Homo sapiens, UniProt Q01959); assay: Displacement of [3H]-Win35428 from human DAT receptor expressed in human HEK293T cell membrane incubated for 90 mins by radioligand binding assay
# Translocator protein = Translocator protein (Homo sapiens, UniProt P30536); assay: Inhibition of human TPSO receptor expressed in human HEK293T cell membrane incubated for 90 mins by radioligand binding assay
# Adenosine receptor A3 = molecular target: T3, Adenosine receptor A3 (Homo sapiens, UniProt P0DMS8)
# T3 sequence (P0DMS8 whole entry): T2 sequence (whole entry)
# [43] = Protein binding in human plasma assessed as bound fraction at 10 uM and measured for 5 hrs by LC-MS/MS based dialysis analysis
# [44] = Protein binding in mouse plasma assessed as bound fraction at 10 uM and measured for 5 hrs by LC-MS/MS based dialysis analysis
# Chain of Sigma intracellular receptor 2 (Q5BJF2 whole entry): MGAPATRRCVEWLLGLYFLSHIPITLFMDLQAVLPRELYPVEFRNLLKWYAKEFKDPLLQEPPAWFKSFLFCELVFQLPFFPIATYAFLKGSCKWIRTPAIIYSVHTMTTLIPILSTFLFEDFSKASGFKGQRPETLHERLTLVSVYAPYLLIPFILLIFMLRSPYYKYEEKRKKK
# Chain of D(3) dopamine receptor (P35462 whole entry): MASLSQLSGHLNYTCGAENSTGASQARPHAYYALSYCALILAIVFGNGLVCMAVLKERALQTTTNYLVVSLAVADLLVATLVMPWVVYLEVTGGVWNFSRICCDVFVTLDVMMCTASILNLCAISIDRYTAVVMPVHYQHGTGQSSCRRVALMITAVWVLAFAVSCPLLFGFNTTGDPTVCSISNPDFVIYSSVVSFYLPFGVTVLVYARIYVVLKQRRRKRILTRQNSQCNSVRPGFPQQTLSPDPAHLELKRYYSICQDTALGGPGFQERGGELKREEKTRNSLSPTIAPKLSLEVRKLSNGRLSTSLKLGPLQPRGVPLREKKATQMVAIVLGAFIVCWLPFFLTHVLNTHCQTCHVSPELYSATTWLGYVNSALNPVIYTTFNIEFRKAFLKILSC
# Chain of Sigma non-opioid intracellular receptor 1 (Q99720 whole entry): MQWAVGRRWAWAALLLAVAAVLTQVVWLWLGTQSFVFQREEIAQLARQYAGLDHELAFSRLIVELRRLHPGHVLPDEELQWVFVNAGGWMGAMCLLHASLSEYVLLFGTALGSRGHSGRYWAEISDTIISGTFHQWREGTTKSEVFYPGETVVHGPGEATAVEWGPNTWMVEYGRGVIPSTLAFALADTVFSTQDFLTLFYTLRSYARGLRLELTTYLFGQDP
# Chain of Voltage-gated inwardly rectifying potassium channel KCNH2 (Q12809 whole entry): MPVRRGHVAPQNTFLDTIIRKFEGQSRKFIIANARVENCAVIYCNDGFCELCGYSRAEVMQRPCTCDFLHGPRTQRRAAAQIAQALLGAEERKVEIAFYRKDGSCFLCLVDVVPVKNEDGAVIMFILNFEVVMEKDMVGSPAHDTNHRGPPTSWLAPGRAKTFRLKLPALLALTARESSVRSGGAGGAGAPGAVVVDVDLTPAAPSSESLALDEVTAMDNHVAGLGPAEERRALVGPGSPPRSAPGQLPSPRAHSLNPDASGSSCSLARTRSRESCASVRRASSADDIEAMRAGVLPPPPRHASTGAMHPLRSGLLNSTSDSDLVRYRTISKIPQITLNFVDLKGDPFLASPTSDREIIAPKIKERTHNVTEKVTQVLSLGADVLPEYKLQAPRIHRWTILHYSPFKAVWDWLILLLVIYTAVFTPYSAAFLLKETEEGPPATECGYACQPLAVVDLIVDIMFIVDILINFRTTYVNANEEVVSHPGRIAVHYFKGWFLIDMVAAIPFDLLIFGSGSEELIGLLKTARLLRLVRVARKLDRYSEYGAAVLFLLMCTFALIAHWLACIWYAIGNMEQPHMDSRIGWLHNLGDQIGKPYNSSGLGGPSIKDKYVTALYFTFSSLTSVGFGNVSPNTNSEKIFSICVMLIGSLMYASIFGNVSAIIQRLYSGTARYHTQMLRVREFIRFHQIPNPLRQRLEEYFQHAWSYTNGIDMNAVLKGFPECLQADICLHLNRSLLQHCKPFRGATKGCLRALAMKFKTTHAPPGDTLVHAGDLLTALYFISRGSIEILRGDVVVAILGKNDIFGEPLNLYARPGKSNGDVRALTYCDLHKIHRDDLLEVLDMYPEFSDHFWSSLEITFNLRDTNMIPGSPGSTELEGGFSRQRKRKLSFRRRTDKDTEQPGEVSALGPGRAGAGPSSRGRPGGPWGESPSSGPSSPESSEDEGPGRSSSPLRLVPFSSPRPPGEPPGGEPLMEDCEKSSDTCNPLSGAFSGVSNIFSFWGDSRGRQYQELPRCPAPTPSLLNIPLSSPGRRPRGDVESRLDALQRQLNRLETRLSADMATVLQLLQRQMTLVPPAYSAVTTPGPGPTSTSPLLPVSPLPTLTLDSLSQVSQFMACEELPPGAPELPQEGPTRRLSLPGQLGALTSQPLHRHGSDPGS
# Chain of Cytochrome P450 2D6 (P10635 whole entry): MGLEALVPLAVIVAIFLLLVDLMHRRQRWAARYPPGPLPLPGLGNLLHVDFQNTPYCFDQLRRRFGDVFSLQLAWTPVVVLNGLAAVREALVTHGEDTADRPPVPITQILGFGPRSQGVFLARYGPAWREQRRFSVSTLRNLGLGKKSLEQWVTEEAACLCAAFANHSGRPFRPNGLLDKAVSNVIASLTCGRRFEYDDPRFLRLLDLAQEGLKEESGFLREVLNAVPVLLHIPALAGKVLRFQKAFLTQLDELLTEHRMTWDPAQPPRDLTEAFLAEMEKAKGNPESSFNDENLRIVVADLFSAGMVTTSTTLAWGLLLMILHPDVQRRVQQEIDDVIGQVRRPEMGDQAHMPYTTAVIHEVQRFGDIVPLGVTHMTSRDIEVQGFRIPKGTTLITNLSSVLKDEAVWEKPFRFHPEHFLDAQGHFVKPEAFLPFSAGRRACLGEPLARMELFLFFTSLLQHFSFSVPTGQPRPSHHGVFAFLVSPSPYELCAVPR
# Chain of 5-hydroxytryptamine receptor 2B (P41595 whole entry): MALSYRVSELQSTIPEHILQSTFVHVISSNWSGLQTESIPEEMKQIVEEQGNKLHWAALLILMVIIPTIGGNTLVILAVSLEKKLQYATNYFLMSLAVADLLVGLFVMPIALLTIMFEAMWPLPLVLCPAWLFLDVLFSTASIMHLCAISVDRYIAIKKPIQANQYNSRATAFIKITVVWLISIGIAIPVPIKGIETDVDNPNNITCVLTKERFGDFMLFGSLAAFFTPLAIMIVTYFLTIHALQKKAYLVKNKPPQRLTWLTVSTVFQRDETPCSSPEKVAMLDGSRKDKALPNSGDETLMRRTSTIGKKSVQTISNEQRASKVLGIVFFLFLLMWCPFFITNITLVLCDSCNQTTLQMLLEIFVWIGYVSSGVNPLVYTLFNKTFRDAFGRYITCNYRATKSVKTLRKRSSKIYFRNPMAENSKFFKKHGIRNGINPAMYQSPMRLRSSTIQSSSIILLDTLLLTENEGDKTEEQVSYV
# Chain of Translocator protein (P30536 whole entry): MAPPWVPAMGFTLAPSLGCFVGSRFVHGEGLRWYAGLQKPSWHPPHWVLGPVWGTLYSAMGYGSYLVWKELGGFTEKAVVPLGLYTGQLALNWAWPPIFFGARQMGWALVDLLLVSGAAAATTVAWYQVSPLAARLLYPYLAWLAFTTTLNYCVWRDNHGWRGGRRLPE
# Chain of Sodium-dependent dopamine transporter (Q01959 whole entry): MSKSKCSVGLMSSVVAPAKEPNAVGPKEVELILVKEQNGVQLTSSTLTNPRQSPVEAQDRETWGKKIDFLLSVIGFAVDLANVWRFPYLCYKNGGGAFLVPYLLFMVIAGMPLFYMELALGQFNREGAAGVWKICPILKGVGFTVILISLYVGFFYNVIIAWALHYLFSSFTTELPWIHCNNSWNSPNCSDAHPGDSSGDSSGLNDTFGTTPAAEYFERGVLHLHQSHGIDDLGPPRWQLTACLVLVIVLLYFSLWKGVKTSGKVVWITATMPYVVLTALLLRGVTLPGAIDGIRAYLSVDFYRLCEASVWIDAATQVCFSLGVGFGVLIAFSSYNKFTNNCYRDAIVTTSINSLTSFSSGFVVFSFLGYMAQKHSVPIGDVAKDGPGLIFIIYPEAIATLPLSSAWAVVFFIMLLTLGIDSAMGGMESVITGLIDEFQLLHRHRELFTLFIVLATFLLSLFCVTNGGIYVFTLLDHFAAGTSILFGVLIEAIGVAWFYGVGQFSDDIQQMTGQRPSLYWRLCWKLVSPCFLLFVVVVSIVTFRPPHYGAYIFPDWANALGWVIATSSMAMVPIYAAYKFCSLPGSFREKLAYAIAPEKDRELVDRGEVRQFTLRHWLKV
# Chain of Mu-type opioid receptor (P35372 whole entry): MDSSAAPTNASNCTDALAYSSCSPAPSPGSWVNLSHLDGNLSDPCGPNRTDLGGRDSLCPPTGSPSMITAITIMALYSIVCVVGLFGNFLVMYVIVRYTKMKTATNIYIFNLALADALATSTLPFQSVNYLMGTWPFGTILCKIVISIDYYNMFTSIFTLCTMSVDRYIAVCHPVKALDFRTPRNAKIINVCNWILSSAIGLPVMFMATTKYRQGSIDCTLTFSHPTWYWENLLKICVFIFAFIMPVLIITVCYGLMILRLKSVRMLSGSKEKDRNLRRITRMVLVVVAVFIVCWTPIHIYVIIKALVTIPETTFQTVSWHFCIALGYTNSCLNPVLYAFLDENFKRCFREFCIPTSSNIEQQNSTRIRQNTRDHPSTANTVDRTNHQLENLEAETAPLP
structure (smiles),measurement,setting,value
Clc1ccc(COC(Cn2ccnc2)c2ccc(Cl)cc2Cl)c(Cl)c1 (stereo unspecified) [MICONAZOLE],pIC50,[1],5.34
same,pIC50,[2],4.42
same,pIC50,[3],5.34
same,pIC50,Cytochrome P450 1A2,5.34
same,pIC50,Cytochrome P450 2D6,5.79
same,pIC50,[4],4.42
Clc1ccc(Nc2nc3ccccc3c3[nH]c(C4CCCCCCCCCC4)nc23)cc1Cl,pKi,D(3) dopamine receptor,5.28
Clc1ccc(Nc2nc3ccccc3c3[nH]c(C4CC5C=CC4CC5)nc23)cc1Cl (racemic),Activity,[5],100%
Ic1ccc(Nc2nc3ccccc3c3[nH]c(C4CCCCC4)nc23)cc1,pKi,D(3) dopamine receptor,6.07
Clc1ccc(Nc2nc3ccccc3c3[nH]c(C4CCC=CCC4)nc23)cc1Cl,pKi,[6],5.33
same,t1/2,[7],3.23 h
same,Stability,[8],69.7%
same,Stability,[9],69.1%
same,PPB,[10],99.1%
same,Stability,[11],83.5%
same,Stability,[12],52.1%
same,CL/F,[13],16.2 mL/min/kg
same,t1/2,[14],2.6 h
same,pKi,[15],6.24
same,Stability,[16],81.2%
same,bioavailability at 24 h,in vivo [17],47.5%
same,t1/2,[18],1.29 h
same,Stability,[19],100%
same,t1/2,[20],2.38 h
same,CL/F,[21],7.45 mL/min/kg
same,Stability,[22],88.7%
same,t1/2,[23],3.33 h
same,MRT,[24],3.98 h
same,t1/2,[25],9.67 h
same,t1/2,[26],11.6 h
same,remaining at 24 h,[27],50%
same,t1/2,[28],9.55 h
same,pIC50,[29],5.22
same,solubility,[30],0.39 µg/mL
same,pIC50,[1],5.16
same,Tmax,[31],2 h
same,t1/2,[32],3.4 h
same,pIC50,[3],5.16
same,CL/F,[33],26.3 mL/min/kg
same,bioavailability at 24 h,in vivo [34],28.7%
same,t1/2,[35],2.65 h
same,permeability,[36],78%
same,pIC50,Cytochrome P450 1A2,5.16
same,Stability,[37],76.4%
same,Cmax,[38],1780 ng/mL
same,t1/2,[39],1.17 h
same,permeability,[40],48.1%
Clc1ccc(Nc2nc3ccccc3c3[nH]c(C4CCCCCCCCCCC4)nc23)cc1Cl,pKi,D(3) dopamine receptor,5.12
Clc1ccc(Nc2nc3ccccc3c3[nH]c(C4CCCCCCCC4)nc23)cc1Cl,pKi,[6],5.29
same,pKi,[15],6.04
CCCC(CCC)c1nc2c(Nc3ccc(Cl)c(Cl)c3)nc3ccccc3c2[nH]1,pKi,[6],5.83
same,pKi,[41],5.87
same,pKi,[15],5.87
COc1ccc([C@@H]2Sc3ccccc3N(CCN(C)C)C(=O)[C@@H]2OC(C)=O)cc1 [DILTIAZEM],Stability,[22],83.9%
Clc1ccc(Nc2nc3ccccc3c3[nH]c([C@@H]4C[C@@H]5CCC[C@@H](C5)C4)nc23)cc1Cl,pKi,Mu-type opioid receptor,5.14
same,pKi,[42],6.33
CCCC(CCC)c1nc2c(Nc3ccc(I)cc3)nc3ccccc3c2[nH]1,pKi,[15],6.05
same,pKi,Translocator protein,6.91
COc1ccc2[nH]c([S+]([O-])Cc3ncc(C)c(OC)c3C)nc2c1 (stereo unspecified) [OMEPRAZOLE],Stability,[9],0%
same,t1/2,[32],0.255 h
Clc1ccc(Nc2nc3ccccc3c3[nH]c(C4CCCCC4)nc23)cc1Cl,pKi,Adenosine receptor A3,5.70
CCN(CC)CCOC(=O)c1ccc(N)cc1 [PROCAINE],Stability,[8],0%
same,Stability,[11],0%
same,t1/2,[26],0.00183 h
CC(=O)CC(c1ccccc1)c1c(O)c2ccccc2oc1=O (stereo unspecified) [WARFARIN],PPB,[43],96.3%
same,PPB,[44],83.6%
